The text below walks through data of ChEMBL document CHEMBL4834416, “The Discovery of Novel ACA Derivatives as Specific TRPM2 Inhibitors that Reduce Ischemic Injury Both In Vitro and In Vivo” (J Med Chem, 2021).

Broadly, the IC50 is the point on the concentration scale where inhibition reaches its midpoint. What is called inhibition is the relative decrease from the control value, in per cent.

The source made the active and inactive calls. The rule behind the calls is not given here.

Data set [1] deals with T1, Transient receptor potential cation channel subfamily M member 8 (Homo sapiens, UniProt Q7Z2W7). Kind of data set: Inhibition of human TRPM8 expressed in HEK293T cells assessed as blocked of menthol-activated current by whole cell patch clamp electrophysiology relative to control. In kind it is cell-based. The gist of the method:
(§1)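 Whole-cell patch clamp was run at room temperature on HEK293T cells transiently cotransfected with human TRPM8 plus GFP, 24–48 h before recording. ECS was 145 NaCl, 5.6 KCl, 2 MgCl₂, 1.2 CaCl₂, 10 HEPES, pH 7.2. Current was activated with 1 mM menthol, and compound was perfused at least 60 s after it stabilized. Inhibition was calculated relative to stable agonist current minus residual current; n = 3–6.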
(In general: In patch-clamp work, channel activity is measured electrically.)
Target sequence in this assay (Q7Z2W7 whole entry, the tested form may be a part): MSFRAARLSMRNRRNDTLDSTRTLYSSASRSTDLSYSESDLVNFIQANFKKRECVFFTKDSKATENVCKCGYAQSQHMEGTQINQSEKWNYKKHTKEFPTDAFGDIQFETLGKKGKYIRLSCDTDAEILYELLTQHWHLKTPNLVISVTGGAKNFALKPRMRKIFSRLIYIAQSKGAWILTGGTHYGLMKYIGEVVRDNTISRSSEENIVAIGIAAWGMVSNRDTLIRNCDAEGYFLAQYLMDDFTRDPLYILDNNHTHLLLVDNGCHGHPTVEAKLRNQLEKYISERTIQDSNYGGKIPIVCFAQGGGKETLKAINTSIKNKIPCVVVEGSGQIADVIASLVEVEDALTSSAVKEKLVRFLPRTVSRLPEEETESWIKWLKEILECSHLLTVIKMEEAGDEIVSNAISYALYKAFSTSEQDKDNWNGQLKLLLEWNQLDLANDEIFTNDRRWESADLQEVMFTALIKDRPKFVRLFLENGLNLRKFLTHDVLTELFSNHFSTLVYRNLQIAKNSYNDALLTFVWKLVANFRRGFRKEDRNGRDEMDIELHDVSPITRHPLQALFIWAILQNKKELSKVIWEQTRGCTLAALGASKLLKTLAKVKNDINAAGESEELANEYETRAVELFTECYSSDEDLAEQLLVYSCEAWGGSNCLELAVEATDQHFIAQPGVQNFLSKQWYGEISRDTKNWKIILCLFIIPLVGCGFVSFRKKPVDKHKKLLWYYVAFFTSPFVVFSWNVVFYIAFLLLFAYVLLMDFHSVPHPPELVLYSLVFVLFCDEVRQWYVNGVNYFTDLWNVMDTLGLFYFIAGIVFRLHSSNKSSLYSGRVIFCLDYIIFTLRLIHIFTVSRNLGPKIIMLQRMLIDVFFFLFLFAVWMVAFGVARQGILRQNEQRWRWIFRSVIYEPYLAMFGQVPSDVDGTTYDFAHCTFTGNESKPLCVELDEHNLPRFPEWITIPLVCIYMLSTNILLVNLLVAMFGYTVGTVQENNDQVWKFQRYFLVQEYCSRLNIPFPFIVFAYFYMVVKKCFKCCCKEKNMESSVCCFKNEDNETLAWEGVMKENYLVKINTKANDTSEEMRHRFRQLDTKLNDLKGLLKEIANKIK

Data set [2] has as its system SH-SY5Y. As to the kind of experiment: Cytotoxicity against human SH-SY5Y cells assessed as toxicity at 30 uM incubated for 24 hrs by CCK-8 assay. In kind it is cell-based. The gist of the method: (§2)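 SH-SY5Y cells were seeded at 2 × 10⁴ per well and grown 12 h at 37 °C. They were then treated with compound (1–30 μM) under normoxic, normal-glucose conditions for 24 h. CCK-8 (10%) was added for 2 h at 37 °C and OD450 read. Viability was taken relative to untreated control after blank subtraction, with three replicate wells.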
(In general: Formazan colour is commonly taken as a measure of viable cells.)

In data set [3] the target is T1, Transient receptor potential cation channel subfamily M member 8. Kind of data set: Inhibition of human TRPM8 expressed in HEK293T cells assessed as blocked of menthol-activated current at 10 uM by whole cell patch clamp electrophysiology relative to control. In kind it is cell-based. The gist of the method: as §1
Target sequence in this assay (Q7Z2W7 whole entry, looked up, the tested form may be a part): as the sequence (Q7Z2W7 whole entry, the tested form may be a part) above
Data set [4] has the same target. Kind of data set: Inhibition of human TRPM8 expressed in HEK293T cells assessed as blocked of menthol-activated current at 3 uM by whole cell patch clamp electrophysiology relative to control. In kind it is cell-based. The gist of the method: as §1
Target sequence in this assay (Q7Z2W7 whole entry, looked up, the tested form may be a part): as the sequence (Q7Z2W7 whole entry, the tested form may be a part) above
Data set [5] has as its target T2, Phospholipase A2 (Homo sapiens, UniProt P04054). Kind of data set: Inhibition of PLA2 (unknown origin) using soybean phosphatidylcholine as substrate at 10 uM preincubated for 30 mins followed incubated for 60 mins after substrate addition by microplate reader relative to control. The gist of the method:
(§3)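 PLA2 (4 μg/L in PBS) was preincubated 30 min at 37 °C with inhibitor in 125 mM Tris. Substrate was then added for 60 min: soybean phosphatidylcholine with Tris, CaCl₂, sodium deoxycholate and 0.5% Triton X-100. Liberated free fatty acids were quantified colorimetrically at OD550. Results are % inhibition versus enzyme without inhibitor, n = 3.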
Target sequence in this assay (P04054 23-148 limits assumed): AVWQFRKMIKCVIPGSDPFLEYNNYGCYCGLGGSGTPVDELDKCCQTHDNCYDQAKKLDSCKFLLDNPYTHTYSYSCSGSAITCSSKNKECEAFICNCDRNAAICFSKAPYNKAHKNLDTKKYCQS

Data set [6] has as its target T2, Phospholipase A2. Kind of data set: Inhibition of PLA2 (unknown origin) using soybean phosphatidylcholine as substrate preincubated for 30 mins followed incubated for 60 mins after substrate addition by microplate reader relative to control. The gist of the method: as §3
Target sequence in this assay (P04054 whole entry): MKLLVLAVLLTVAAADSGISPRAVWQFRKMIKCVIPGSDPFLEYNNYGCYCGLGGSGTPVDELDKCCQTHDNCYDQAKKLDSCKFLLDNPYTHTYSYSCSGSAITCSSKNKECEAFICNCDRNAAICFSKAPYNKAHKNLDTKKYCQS
Data set [7] addresses T2, Phospholipase A2. As to the kind of experiment: Inhibition of PLA2 (unknown origin) using soybean phosphatidylcholine as substrate at 3 uM preincubated for 30 mins followed incubated for 60 mins after substrate addition by microplate reader relative to control. The gist of the method: as §3
Target sequence in this assay (P04054 23-148 limits assumed): as the sequence (P04054 23-148 limits assumed) above
The target in data set [8] is Transient receptor potential cation channel subfamily M member 2 (Homo sapiens, UniProt O94759). As to the kind of experiment: Inhibition of human TRPM2 expressed in HEK293T cells assessed as suppression of H2O2-induced calcium flux at 1 uM measured after 30 mins by Fluo-3/AM assay. In kind it is cell-based.
Transient receptor potential cation channel subfamily M member 2, sequence (O94759 whole entry, the tested form may be a part): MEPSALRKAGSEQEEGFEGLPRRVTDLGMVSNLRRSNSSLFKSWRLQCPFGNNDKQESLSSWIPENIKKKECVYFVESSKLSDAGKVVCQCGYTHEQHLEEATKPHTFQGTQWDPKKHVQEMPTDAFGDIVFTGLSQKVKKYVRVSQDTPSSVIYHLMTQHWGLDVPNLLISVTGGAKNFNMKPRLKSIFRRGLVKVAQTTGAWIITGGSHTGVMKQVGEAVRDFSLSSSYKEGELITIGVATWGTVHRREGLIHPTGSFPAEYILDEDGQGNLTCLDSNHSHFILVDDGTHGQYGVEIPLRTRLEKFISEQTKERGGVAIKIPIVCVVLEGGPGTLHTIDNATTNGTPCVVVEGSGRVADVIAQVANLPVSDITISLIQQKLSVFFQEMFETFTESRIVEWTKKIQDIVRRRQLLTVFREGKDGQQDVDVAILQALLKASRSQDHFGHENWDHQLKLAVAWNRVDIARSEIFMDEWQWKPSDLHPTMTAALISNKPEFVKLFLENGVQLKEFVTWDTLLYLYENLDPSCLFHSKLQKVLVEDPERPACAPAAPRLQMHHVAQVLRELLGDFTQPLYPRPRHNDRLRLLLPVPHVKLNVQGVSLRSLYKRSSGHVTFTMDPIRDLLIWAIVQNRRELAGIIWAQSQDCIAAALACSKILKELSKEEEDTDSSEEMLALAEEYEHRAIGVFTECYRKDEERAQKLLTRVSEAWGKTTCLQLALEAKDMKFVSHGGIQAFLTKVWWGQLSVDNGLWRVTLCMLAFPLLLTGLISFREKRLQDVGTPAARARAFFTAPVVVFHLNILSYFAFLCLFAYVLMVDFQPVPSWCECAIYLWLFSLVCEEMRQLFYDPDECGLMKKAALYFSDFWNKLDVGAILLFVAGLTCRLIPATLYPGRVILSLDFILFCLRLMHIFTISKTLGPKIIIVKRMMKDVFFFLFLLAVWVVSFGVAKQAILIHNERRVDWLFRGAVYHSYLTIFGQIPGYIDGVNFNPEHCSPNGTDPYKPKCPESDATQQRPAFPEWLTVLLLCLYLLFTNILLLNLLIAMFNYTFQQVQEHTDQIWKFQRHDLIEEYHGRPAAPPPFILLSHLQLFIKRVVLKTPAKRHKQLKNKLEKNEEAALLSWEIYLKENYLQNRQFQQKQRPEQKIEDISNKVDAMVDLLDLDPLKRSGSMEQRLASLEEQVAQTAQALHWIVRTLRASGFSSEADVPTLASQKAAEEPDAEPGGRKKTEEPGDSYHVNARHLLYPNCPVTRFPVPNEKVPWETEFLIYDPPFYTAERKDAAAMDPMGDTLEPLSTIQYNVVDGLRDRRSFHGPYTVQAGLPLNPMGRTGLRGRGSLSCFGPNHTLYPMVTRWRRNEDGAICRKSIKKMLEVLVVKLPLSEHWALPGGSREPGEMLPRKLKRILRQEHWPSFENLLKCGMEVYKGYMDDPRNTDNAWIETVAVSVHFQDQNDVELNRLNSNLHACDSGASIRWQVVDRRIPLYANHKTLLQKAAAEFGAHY
Data set [9] has as its system SH-SY5Y. As to the kind of experiment: Neuroprotective activity against oxygen glucose deprivation/reperfusion-induced cell death in human SH-SY5Y cells assessed as cell viability at 3 uM […] by CCK8 assay relative to control. In kind it is functional. To be noted: read-out: Activity.
The subject of data set [10] is SH-SY5Y. As to the kind of experiment: Cytotoxicity against human SH-SY5Y cells assessed as cell viability under normoxic/normal sugar condition at 10 to 30 uM by CCK-8 assay. In kind it is cell-based. To be noted: dose 10-30 µM. The gist of the method:
as §2

Data set [11] has as its system Mus musculus. Kind of data set: Neuroprotective activity in mouse model of transient middle cerebral artery occlusion-induced cerebral ischemia-reperfusion injury assessed as reduction in infarct volume at 3 mg/kg, iv treated for 3 hrs after onset of reperfusion by TTC staining based assay (reference value: 57.6 +/- 4.9%). In kind it is functional. Details: scale not given: the % may be the effect or the level left.

The test system of data set [12] is Mus musculus. Kind of data set: Neuroprotective activity in mouse model of transient middle cerebral artery occlusion-induced cerebral ischemia-reperfusion injury assessed as reduction in infarct volume at 1 mg/kg, iv treated for 3 hrs after onset of reperfusion by TTC staining based assay (reference value: 52 +/- 1.7%). In kind it is functional. Details: scale not given: the % may be the effect or the level left.

The subject of data set [13] is Mus musculus. Kind of data set: Neuroprotective activity in mouse model of transient middle cerebral artery occlusion-induced cerebral ischemia-reperfusion injury assessed as reduction in infarct volume at 0.3 mg/kg, iv treated for 3 hrs after onset of reperfusion by TTC staining based assay (reference value: 52 +/- 1.7%). Also on record: scale not given: the % may be the effect or the level left. In kind it is functional.

Data set [14] concerns Mus musculus. As to the kind of experiment: Neuroprotective activity in mouse model of transient middle cerebral artery occlusion-induced cerebral ischemia-reperfusion injury assessed as reduction neurological score at 3 mg/kg, iv treated for 3 hrs after onset of reperfusion by TTC staining based assay (reference value: 2.4 +/- 0.5). In kind it is functional.
Data set [15] deals with Mus musculus. Kind of data set: Neuroprotective activity in mouse model of transient middle cerebral artery occlusion-induced cerebral ischemia-reperfusion injury assessed as reduction neurological score at 1 mg/kg, iv treated for 3 hrs after onset of reperfusion by TTC staining based assay relative to control. In kind it is functional, organism-based.
Data set [16] has as its system Mus musculus. Kind of data set: Neuroprotective activity in mouse model of transient middle cerebral artery occlusion-induced cerebral ischemia-reperfusion injury assessed as reduction neurological score at 0.3 mg/kg, iv treated for 3 hrs after onset of reperfusion by TTC staining based assay relative to control. In kind it is functional, organism-based.

On to `COc1cccc(NC(=O)/C=C/c2ccc(Cl)cc2)c1`, for which, in data set [1], the IC50 was above 10 µM.

Turning to `CCCCCc1ccc(/C=C/C(=O)Nc2ccccc2C(=O)O)cc1`, in the data set with SH-SY5Y [2], the Activity is below 10%. Moreover, the inhibition was 62.2% in [3]; 39.3% in [4]; 40.4% against Phospholipase A2 [5]; 23.4% on Phospholipase A2 [7]; above 45% in data set [8]. The IC50 against Phospholipase A2 [6] was 22 µM.

With `CC1=NN(c2ccccc2)C(=O)C1` [EDARAVONE], in the data set with SH-SY5Y [9], the viability at 3 µM came to 81.2%. Besides, the Activity entry in the data set on SH-SY5Y [10] is “Non-Toxic”; with Mus musculus [11], 39%; with Mus musculus [12], 43.9%; in the data set on Mus musculus [13], 46.2%; with Mus musculus [14], 1.6. In addition, the outcome in the data set with Mus musculus [15] and with Mus musculus [16] was inactive.
